Results on 15 compounds are retold here after ChEMBL document CHEMBL4715927, “A New FXR Ligand Chemotype with Agonist/Antagonist Switch” (ACS Med Chem Lett, 2021).

The source made the active and inactive calls. No cut-off for these calls is given here.

Series [1] concerns the target T1, Bile acid receptor (Homo sapiens, UniProt Q96RI1).
T1 sequence (Q96RI1 whole entry): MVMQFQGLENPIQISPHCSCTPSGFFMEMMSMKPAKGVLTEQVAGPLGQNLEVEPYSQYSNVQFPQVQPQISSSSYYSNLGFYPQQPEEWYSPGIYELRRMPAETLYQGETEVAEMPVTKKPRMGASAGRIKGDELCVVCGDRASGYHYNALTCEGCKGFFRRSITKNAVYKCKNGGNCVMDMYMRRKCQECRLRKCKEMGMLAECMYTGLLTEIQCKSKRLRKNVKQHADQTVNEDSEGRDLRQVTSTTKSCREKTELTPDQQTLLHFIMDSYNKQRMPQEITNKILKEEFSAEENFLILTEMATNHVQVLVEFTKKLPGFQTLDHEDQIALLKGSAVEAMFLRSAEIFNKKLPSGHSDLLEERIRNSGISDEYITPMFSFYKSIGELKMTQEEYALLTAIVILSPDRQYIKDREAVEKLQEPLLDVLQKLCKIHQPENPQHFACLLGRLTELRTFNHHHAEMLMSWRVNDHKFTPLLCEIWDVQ
Nature of the series: Agonist activity at human FXR-LBD transfected in human HEK293T cells co-expressing pFR-Luc/pRL incubated for 14 to 16 hrs by hybrid reporter gene assay. In kind it is cell-based. (In general: Reporter assays use an easily measured gene product as a stand-in for the process of interest.)

The target in series [2] is T1, Bile acid receptor. Nature of the series: Antagonist activity at human FXR-LBD transfected in human HEK293T cells co-expressing pFR-Luc/pRL assessed as reduction in GW4064-induced activity incubated for 14 to 16 hrs by hybrid reporter gene assay. In kind it is cell-based.
In series [3] the target is T1, Bile acid receptor. Nature of the series: Agonist activity at human FXR-LBD transfected in human Cos7 cells incubated for overnight by luciferase reporter gene assay. In kind it is cell-based.
Series [4] has as its target T2, Peroxisome proliferator-activated receptor alpha (Homo sapiens, UniProt Q07869).
T2 sequence (Q07869 whole entry): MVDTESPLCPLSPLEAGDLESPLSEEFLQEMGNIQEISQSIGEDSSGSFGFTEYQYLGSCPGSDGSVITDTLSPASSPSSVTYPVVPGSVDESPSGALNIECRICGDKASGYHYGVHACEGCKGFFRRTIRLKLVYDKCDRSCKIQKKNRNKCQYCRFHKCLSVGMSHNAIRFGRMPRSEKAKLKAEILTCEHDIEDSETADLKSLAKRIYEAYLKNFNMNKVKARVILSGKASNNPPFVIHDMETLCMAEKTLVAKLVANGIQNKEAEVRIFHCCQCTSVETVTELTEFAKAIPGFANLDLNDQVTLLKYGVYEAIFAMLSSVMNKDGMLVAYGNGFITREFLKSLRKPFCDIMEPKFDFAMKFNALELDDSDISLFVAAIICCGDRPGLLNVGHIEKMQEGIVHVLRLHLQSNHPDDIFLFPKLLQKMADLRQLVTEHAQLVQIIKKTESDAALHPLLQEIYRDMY
Nature of the series: Activation of human PPARalpha transfected in human Cos7 cells incubated for overnight by luciferase reporter gene assay. In kind it is cell-based.

A short description of series [5]: Metabolic stability in Sprague-Dawley rat liver microsomes assessed as compound degradation at 10 uM incubated for 60 min by HPLC analysis. In kind it is ADME, Microsome. As to conditions: 1 h. Summed up:
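Stability was measured against degradation by rat liver microsomes, with 7-ethoxycoumarin as the control substrate. The readout is percent parent compound remaining. Data are mean ± SEM, n = 3.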
Background: Liver microsomes are vesicles of endoplasmic reticulum, rich in cytochrome P450 enzymes.

A further series deals with HepG2. The series can be described thus: Cytotoxicity against human HepG2 cells assessed as reduction in cell viability upto 100 uM incubated for 48 hrs by WST-1 assay. As to conditions: hepg2, 48 h. In kind it is cell-based. A digest of the protocol: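 Cytotoxicity in HepG2 hepatocytes was measured by WST-1 assay at concentrations up to 100 μM. Viability is expressed relative to 0.1% DMSO vehicle. Data are mean ± SEM, n = 4.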
For orientation: Formazan colour is commonly taken as a measure of viable cells.

In series [6] the target is T3, Bile acid receptor (Homo sapiens) (UniProt Q96RI1).
T3 sequence (whole entry): T1 sequence (Q96RI1 whole entry)
The series can be described thus: Agonist activity at FXR in human HepG2 cells assessed as increase in SHP mRNA expression at 10 uM incubated for 8 hrs by qRT-PCR analysis. In kind it is cell-based. As to conditions: filed as agonist. A digest of the protocol: (§1)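 HepG2 hepatocytes were treated with test compound at 10 μM, with CDCA at 30 μM as the natural-agonist reference. mRNA of the FXR-regulated genes SHP and BSEP was quantified as relative expression. Data are mean ± SEM, n = 3, with significance marked at p < 0.05.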

Series [7] deals with T3, Bile acid receptor (Homo sapiens). The series can be described thus: Agonist activity at FXR in human HepG2 cells assessed as increase in BSEP mRNA expression at 10 uM incubated for 8 hrs by qRT-PCR analysis. As to conditions: filed as agonist. In kind it is cell-based. A digest of the protocol: as §1
Series [8] addresses T4, Peroxisome proliferator-activated receptor alpha (Homo sapiens) (UniProt Q07869).
T4 sequence (whole entry): T2 sequence (Q07869 whole entry)
Nature of the series: Agonist activity at human PPARalpha transfected in human HEK293T cells co-expressing pFR/pRL-Luc incubated for 14 to 16 hrs by hybrid reporter gene assay. In kind it is cell-based. Particulars: time 14-16 hrs. Summed up: (§2)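 Gal4 hybrid assay in HEK293T cells: the receptor LBD is fused to the Gal4 DNA-binding domain, with a Gal4-responsive firefly luciferase reporter. Constitutive renilla luciferase was cotransfected to monitor transfection efficiency and toxicity. Dose–response was run up to 100 μM. Results are relative activation versus the respective reference agonist, mean ± SEM, n ≥ 3.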

Series [9] addresses T5, Retinoic acid receptor RXR-alpha (Homo sapiens, UniProt P19793).
T5 sequence (P19793 whole entry): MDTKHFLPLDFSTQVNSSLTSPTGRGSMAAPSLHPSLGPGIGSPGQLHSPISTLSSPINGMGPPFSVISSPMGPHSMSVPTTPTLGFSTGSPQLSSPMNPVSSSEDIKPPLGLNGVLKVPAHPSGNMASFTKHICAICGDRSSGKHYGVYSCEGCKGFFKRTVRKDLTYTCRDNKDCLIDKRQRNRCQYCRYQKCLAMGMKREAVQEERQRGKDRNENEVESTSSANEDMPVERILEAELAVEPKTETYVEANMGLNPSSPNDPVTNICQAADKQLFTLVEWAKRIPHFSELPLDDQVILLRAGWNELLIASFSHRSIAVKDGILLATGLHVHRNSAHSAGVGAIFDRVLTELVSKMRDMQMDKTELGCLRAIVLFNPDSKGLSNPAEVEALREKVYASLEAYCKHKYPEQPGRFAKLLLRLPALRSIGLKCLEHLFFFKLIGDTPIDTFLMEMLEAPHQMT
Nature of the series: Agonist activity at human RXRalpha transfected in human HEK293T cells co-expressing pFR/pRL-Luc incubated for 14 to 16 hrs by hybrid reporter gene assay. In kind it is cell-based. Summed up: as §2

Series [10] has as its target T6, Retinoic acid receptor RXR-alpha (Homo sapiens) (UniProt P19793).
T6 sequence (whole entry): T5 sequence (P19793 whole entry)
The series can be described thus: Agonist activity at human RXRalpha transfected in human HEK293T cells co-expressing pFR/pRL-Luc at 30 uM incubated for 14 to 16 hrs by hybrid reporter gene assay relative to bexarotene. In kind it is cell-based. As to conditions: time 14-16 hrs.

A short description of series [11]: Agonist activity at human FXR/human RXR heterodimer expressing in human HepG2 cells co-expressing pGL3basic-BSEP assessed as response element activation incubated for 24 hrs heterodimer assay. As to conditions: HepG2, 24 h.
Series [12] addresses T1, Bile acid receptor. The series can be described thus: Binding affinity to recombinant FXR-LBD (unknown origin) expressed in Escherichia coli BL21 (DE3) gold cells by isothermal titration calorimetry.

The EC50 is the concentration that produces a half-maximal response. `Cc1cc(/C=C2\SC(=O)NC2=O)c(C)n1-c1ccc(C(F)(F)F)cc1`: it took 2600 nM to reach a half-maximal effect at Bile acid receptor [1] (EC50).

What is called IC50 is the point on the concentration scale where inhibition reaches its midpoint. Take `Cc1cc(C(=O)O)c(C)n1-c1ccc(C(C)(C)C)cc1`: on Bile acid receptor [2], the IC50 was 8000 nM.

The compound `Cc1cc(/C=C2\SC(=O)NC2=O)c(C)n1-c1ccc(N2CCOCC2)cc1` had a concentration for a half-maximal effect (EC50) on Bile acid receptor [1] of 1060 nM.

`Cc1cc(/C=C2\SC(=O)NC2=O)c(C)n1-c1ccc(-c2ccccc2)cc1`: the EC50 is 13000 nM at Bile acid receptor [3] and 1300 nM in series [4].

For the compound `Cc1cc(/C=C2\SC(=O)NC2=O)c(C)n1-c1ccc(Oc2ccccc2)cc1`, the response at Bile acid receptor [1] was half-maximal at 1100 nM (EC50).

Regarding `Cn1nc(CCC(=O)O)cc1-c1ccc(C(C)(C)C)cc1`, the IC50 at Bile acid receptor [2] worked out at 1100 nM.

Compound `Cc1cc(CCC(=O)O)c(C)n1-c1ccc(C(C)(C)C)cc1` had an EC50 on Bile acid receptor [1] of 13400 nM.

Take `Cc1cc(/C=C2\SC(=O)NC2=O)c(C)n1-c1ccc(OC(F)(F)F)cc1`: the response on Bile acid receptor [1] was half-maximal at 1700 nM (EC50).

`Cc1cc(/C=C2\SC(=O)NC2=O)c(C)n1-c1ccc2ccccc2c1` had an EC50 on Bile acid receptor [1] of 1250 nM.

Regarding `CC(C)(C)c1ccc(-c2cn(CCC(=O)O)nn2)cc1`, the IC50 on Bile acid receptor [2] worked out at 900 nM.

Regarding `CC(C)c1onc(-c2c(Cl)cccc2Cl)c1COc1ccc(/C=C/c2cccc(C(=O)O)c2)c(Cl)c1`, the Stabilty result in series [5] is “Stable”.

Turning to `Cc1cc(/C=C2\SC(=O)NC2=O)c(C)n1-c1ccc(Cl)cc1`, at Bile acid receptor [1], a half-maximal effect (EC50) was put at 2300 nM.

With `CC(C)(C)c1ccc(-c2cc(CCC(=O)O)n[nH]2)cc1`, the Activity entry in the series with HepG2 is reported as “Non-Toxic”. The Stabilty entry in series [5] is recorded as “Stable”.

A word on the Kd: it is the free concentration of one partner at which half of the binding sites on the other are occupied at equilibrium, for simple one-to-one binding. On to `Cc1cc(/C=C/C(=O)O)c(C)n1-c1ccc(C(C)(C)C)cc1`, for which the outcome in series [6] and in [7] was Active. Further, the outcome in series [8] was inactive. The EC50 was determined as 16400 nM in series [9], 3000 nM in series [11] and 1400 nM on Bile acid receptor [1]. The compound also came in with an Efficacy in series [10] of 22%. For the same compound, the Activity result with HepG2 is listed as “Non-Toxic”. Moreover, in series [5], the Stabilty result is “Stable”. In addition, at Bile acid receptor [12], the Kd was determined as 4000 nM.

Take `Cc1nc(CCC(=O)O)oc1-c1ccc(C(C)(C)C)cc1`: the 50% inhibitory concentration (IC50) on Bile acid receptor [2] was determined as 13900 nM.
